Exocytosis inh: LAMP-1 surface exposure blockers, TALL-104 cells – cell-based, flow cytometry, MLPCN library, primary screen | TALL-104 LAMP-1 surface exposure; cells stimulated with thapsigargin and PMA | inhibition, % at 10 µM | 0.66% of 360,000 active;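 active = inhibition above about 55%, limit read from the data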
MC4R ag barr: MC4R agonists recruiting beta-arrestin, primary screen, cell-based, luminescence, agonist arm of biased-ligand search | U2OS MC4R beta-arrestin complementation; percent of melanotan II response, DMSO zero | 0.98% of 360,000 active | Melanocortin receptor 4 (Homo sapiens), P32245 | activation, % at 8.9 µM;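 active = activation above a per-plate cutoff, the mean activation of sample wells on that plate plus 3 SD, cut at about 8% in these data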
MC4R antagonist: MC4R antagonists of cAMP signaling, primary screen, cell-based, TR-FRET, antagonist arm of biased-ligand search. 0.48% of 360,000 active. inhibition, % at 6.5 µM. MC4R-expressing cells, MTII-stimulated cAMP, LANCE TR-FRET. Melanocortin receptor 4 (Homo sapiens), P32245;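 active = inhibition above its plate's cutoff, the mean of tested wells on that plate plus 3 SD, cut at about 29% in these data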;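 also: 0% = Melanotan II alone and 100% = Melanotan II plus saturating MCL0020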
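Material: U2OS-MC4R stable cell line | Reagent: Melanotan II challenge after compound preincubation | Doses: One concentration, 6.5 µM nominal | Incubation: 30-min compound preincubation, 1-h Melanotan II challenge, 1-h detection, room temperature | Signal: TR-FRET cAMP assay | Replicates: One well per compound, no replicates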
EP2 modulator: EP2 receptor modulators, cAMP readout, primary screen, cell-based, HTRF cAMP, PGE2 stimulation. EP2-expressing cells, cAMP HTRF FRET, PGE2 co-stimulation. Prostaglandin E2 receptor EP2 subtype (Homo sapiens), P43116. AID 940, 2007. induction, % at 25 µM. 0.83% of 260,000 active;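 active = compounds whose cAMP rise, as percent of the full-agonist control response, exceeds 60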;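 also: rat C6 glioma line stably carrying human EP2 under a CMV promoter; the protocol text gives 20 µM as final concentration; 100% = response of wells given 1 µM PGE2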
Target sequence (P43116 whole entry, looked up): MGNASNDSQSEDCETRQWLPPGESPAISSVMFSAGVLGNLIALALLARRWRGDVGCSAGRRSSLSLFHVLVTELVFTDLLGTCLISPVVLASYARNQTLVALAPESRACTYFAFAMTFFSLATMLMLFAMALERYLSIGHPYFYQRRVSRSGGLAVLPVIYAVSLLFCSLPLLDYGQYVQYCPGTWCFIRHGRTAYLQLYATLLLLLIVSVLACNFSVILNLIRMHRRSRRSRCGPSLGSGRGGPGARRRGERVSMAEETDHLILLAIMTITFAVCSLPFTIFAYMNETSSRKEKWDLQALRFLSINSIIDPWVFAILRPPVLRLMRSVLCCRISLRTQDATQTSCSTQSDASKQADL
PGE2 EP2 inh: human EP2 receptor antagonists, primary screen, TR-FRET cAMP, C6 glioma cells | Prostaglandin E2 receptor EP2 subtype (Homo sapiens), P43116 | C6 glioma cells expressing human EP2; cells stimulated with saturating PGE2 | inhibition, % at 25 µM | 0.52% of 260,000 active;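 active = percent inhibition above 40 after rounding to a whole number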;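 also: rat C6 glioma host cells with rolipram phosphodiesterase inhibitor present; the protocol text gives 20 µM as final concentration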
T cell HTS: modulators of CD8 T cell-vesicle binding, primary screen, mouse 2C CD8+ T cells, flow cytometry; 2C CD8+ T cell-vesicle binding; stronger effect = lower value; response (vesicle binding), % at 7 µM; 0.068% of 330,000 active;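 active = response, share of CD8 T cells binding vesicles, and their 90th percentile fluorescence all below set limits, cut at about 80% in these data, passing the limit was not always enough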;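 also: values below 100% mean blocked vesicle binding to the CD8+ T cells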
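Incubation: binding step 1.5 h, 37 °C, antibody labelling 20 min, ice; system: murine 2C transgenic CD8+ T lymphocytes; technique: cytometric PE anti-B7-1 and Alexa647 anti-CD8 signals after 1% paraformaldehyde fixation; also added: QL9-charged Drosophila Ld/ICAM-1/B7-1 vesicles; control set: naked versus QL9-loaded vesicles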
An asterisk follows results filed as active; i = inactive; . = no result shown; ! = repeats disagree. Sampled rows, rich in hits. Any-hit rate of the full collection: about 2.6%.

SMILES	Exocytosis inh	MC4R ag barr	MC4R antagonist	EP2 modulator	PGE2 EP2 inh	T cell HTS
CC(C)CC(N)c1csc(NC(=O)NCCc2ccccc2)n1 (configuration not stated)	3	-2	-3	.	.	.
Clc1ccccc1C1CC(c2ccccc2)=Nc2ccccc2N1 (configuration not stated)	5	-1	15	62*	7	982
Cn1c(C(=O)N(Cc2ccccc2)Cc2cccs2)cc2sccc21	4	-3	-1	65*!	3	780
COc1cc(C(=O)Nc2nc(-c3cccs3)cs2)cc(OC)c1OC	28	3	16	-30	87*	716
O=C(CN1CCN(S(=O)(=O)c2ccc(Cl)cc2)CC1)NCC1(N2CCOCC2)CCCCC1	1	-2	0	.	.	166
COc1ccccc1OCCn1cc(C(=O)O)c2ccccc21	-1	2	28	3	7	568
Cc1cc(C)c2[nH]c(=O)c(CN(CC3CCCO3)C(=O)Nc3ccc(Cl)cc3)cc2c1 (configuration not stated)	.	.	.	-32	15	.
CCc1ccc(-c2nc(CN3CCC(C(=O)N4CCN(c5ccccc5)CC4)CC3)c(C)o2)cc1	-1	9.5*	9	-8	5	159
O=C(Nc1ccc2c(c1)OCCO2)C1C(c2ccccc2)=Nc2ccccc2N1C(=O)c1cccnc1 (configuration not stated)	3	.	.	.	.	.
CCN1CCN(c2ccc(NC(=O)c3ccc([N+](=O)[O-])o3)cc2Cl)CC1	3	-3	-6	-156	116*!	.
CC(C)c1ccc(N(C(=O)c2snc(C(N)=O)c2N)C(C(=O)NCC2CCCO2)c2ccc(N(C)C)cc2)cc1 (configuration not stated)	54	1	6	.	.	.
COc1ccc(NC(=S)N2CCC(c3ccccc3)C2)cc1 (configuration not stated)	14	-1	3	.	.	278
COc1cc2c(cc1OC)CN(C1CC(=O)N(c3c(C)cccc3C)C1=O)CC2 (configuration not stated)	9	-2	8	2	8	218
Cc1ccc(S(=O)(=O)c2ccc([N+](=O)[O-])o2)cc1	50	-3	88*	.	.	.
Cc1nn(CC(=O)NC(C)c2ccccn2)c(=O)c2cc3occc3n12 (configuration not stated)	.	.	.	-5	6	.
Cc1ccc(NC(=O)c2cc(CC(C)C)nc3ccccc23)cc1	-17	3	8	.	.	186
CCN(CC)c1c(-c2ccccc2)c2cc(C)ccc2[nH]c1=O	-4	0	-1	61*	10	321
CCCCC[C@H](O)/C=C/[C@@H]1[C@@H](C/C=C\CCCC(=O)O)[C@H]2CO[C@@H]1C2	-5	1	-5	98*	11	868
CC(Nc1nc(-c2ccccc2O)nc2ccccc12)c1ccccc1 (configuration not stated)	7	2	11	70*	6	200
C/C(=N\S(=O)(=O)c1ccc(C)cc1)NC(=S)Nc1ccc(C)cc1	4	-4	9	11	4	142
CC(C)C1C(C#N)=C(N)Oc2n[nH]c(-c3ccc4ccccc4c3)c21 (configuration not stated)	8	9.4*	-14	-33	133*	i
O=C(O)c1cccc(NC(=O)c2ccccc2NC(=O)c2cccs2)c1	-1	1	9	.	.	.
O=C1OC(c2ccc(O)c(-c3ccccc3)c2)(c2ccc(O)c(-c3ccccc3)c2)c2c(Cl)c(Cl)c(Cl)c(Cl)c21	.	.	.	4	47*	.
CC(=O)NC(c1cccc([N+](=O)[O-])c1)c1c(OC(C)=O)ccc2ccccc12 (configuration not stated)	0	-1	0	12	11	177
O=[N+]([O-])c1ccc(N=Nc2c(Cl)cc(O)cc2Cl)cc1	79*	-2	4	-64	15	79
SMILES	Exocytosis inh	MC4R ag barr	MC4R antagonist	EP2 modulator	PGE2 EP2 inh	T cell HTS
C=CCn1c(SCC(=O)Nc2ccc(-c3nc4ccc(C)cc4s3)cc2)nnc1-c1ccccc1	-4	38*	-12	7	9	147
COCCN1C(=O)C(=O)/C(=C(/O)c2cccc(OC)c2)C1c1ccc(C)o1 (configuration not stated)	0	1	2	13	11	75*
Cc1cc(C(C)(C)C)oc1C(=O)N(CC(=O)NC1CCCC1)c1c(C)cccc1C	3	0	2	64*	11	272
Nc1cc(OCC(F)(F)F)cc(OCC(F)(F)F)c1	-4	-2	-3	17	6	75
O=C(Nc1ccc(OCC(F)(F)C(F)F)c(C(F)(F)F)c1)c1ccccc1	1	2	-5	.	45*	185
C[N+](C)=C1SCC(C)(/C=N/O)S1 (configuration not stated)	108*	0	1	30	7	938
CC[C@@H]1C(c2ccc(F)cc2)=NN(c2ccc(Br)cc2)[C@H]1C(=O)N1CCOC1=O	-6	9.6*	11	.	.	.
N/C(=N\OC(=O)CCC1CCCCC1)c1cccnc1	1	-2	-3	1	8	579
O=C(COC(=O)CCc1nc2ccccc2c(=O)[nH]1)Nc1c(Cl)cccc1C(F)(F)F	3	-3	15	.	.	224
CC(C)[C@H](NC(=O)N1CC(=O)Nc2ccccc21)C(=O)N[C@H](C(=O)O)c1ccccc1	33	-2	3	.	.	644
CCOc1ccc(N(CC(=O)NC2CCC(C)CC2)S(=O)(=O)c2c(C)noc2C)cc1 (configuration not stated)	0	-1	-8	.	.	226
CCC(C)N=Cc1c(Nc2ccccc2)nc2c(C)cccn2c1=O (configuration not stated)	0	-1	28	66*	0	283
CCCCNC(=O)CSc1nc2ccccc2c(=O)n1CC1COc2ccccc2O1 (configuration not stated)	0	9.4*	6	28	8	664
Nc1nc(CSc2nc3ccccc3s2)nc(N2CCOCC2)n1	1	-1	5	-40	5	178
Cc1c(Cl)cccc1NC(=O)c1cc(-c2ccccc2O)n[nH]1	29	9.3*	-5	-29	26	219
O=C(c1ccccc1NS(=O)(=O)c1ccc(F)cc1)N1CCc2ccccc21	-2	4	19	52	1	206
CC(Sc1nc2ccccc2[nH]1)C(=O)NC1CCCCC1C (configuration not stated)	-1	-3	5	.	.	49*
CCc1c(C)nc(SCC(=O)Nc2nc(-c3ccc(OC)cc3)cs2)[nH]c1=O	1	-1	4	-15	4	53*
OC(c1cc(-c2ccc(C(F)(F)F)cc2)nc(C(F)(F)F)c1)C1CCCCN1 (configuration not stated)	-20	2	-4	-30	54*	472
CS(=O)(=O)c1ccc(C(=O)OCC(=O)Nc2cccnc2Cl)cc1[N+](=O)[O-]	-2	-1	-6	.	.	144

Bioassay records from PubChem BioAssay.
